{"source": "ChEMBL document CHEMBL3813669", "about": "“Synthesis and in vitro evaluation of hydrazinyl phthalazines against malaria parasite, Plasmodium falciparum” (Bioorg Med Chem Lett, 2016)", "key": {"MDCK": {"system": "MDCK", "assay": "Cytotoxicity against MDCK cells assessed as cell viability measured after overnight incubation by MTT assay", "type": "cell-based", "details": "Canis lupus familiaris", "method_in_brief": "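MDCK cells were tested by MTT viability assay at compound concentrations up to 200 μM, alongside controls.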"}, "Plasmodium falciparum [1]": {"system": "Plasmodium falciparum", "assay": "Antiplasmodial activity against Plasmodium falciparum 3D7 trophozoite stage infected in human RBCs assessed as reduction in parasitemia after 48 hrs by Hoechst-3342 staining based flow cytometric analysis", "type": "functional, organism-based", "details": "3D7, 48 h", "method_in_brief": "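Trophozoite-stage 3D7 parasites (~24–26 hpi) were exposed to 1.6 μM to 100 μM compound for 48 h, with DMSO-treated parasites as negative control and chloroquine as positive control. Parasitemia was read by flow cytometry, and IC50 was estimated from the concentration series.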"}, "Plasmodium falciparum [2]": {"system": "Plasmodium falciparum", "assay": "Antiplasmodial activity against chloroquine-resistant Plasmodium falciparum K1 infected in human RBCs assessed as reduction in parasitemia after 48 hrs by Hoechst-3342 staining based flow cytometric analysis", "type": "functional, organism-based", "details": "K1, 48 h", "method_in_brief": "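The K1 strain was screened across a 0–100 μM compound range alongside 3D7, and IC50 values were derived from parasitemia. Giemsa-stained smears from representative experiments were also examined by microscopy for parasite phenotype.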"}, "Plasmodium falciparum [3]": {"system": "Plasmodium falciparum", "assay": "Antiplasmodial activity against Plasmodium falciparum 3D7 infected in human RBCs assessed as inhibition of ring to trophozoite stage transition at 4 times IC50 measured after 12 hrs by flow cytometric analysis", "type": "functional, organism-based", "method_in_brief": "(§1)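 Synchronised 3D7 cultures received compound at ring (2-4 h), trophozoite (24-26 h) or schizont (36-38 h) stage. Dosing was 4×, 2×, 1× and 0.25× the IC50 estimated from the 3D7 dose-response. Samples were harvested about 12 h later, and stage progression and morphology were monitored by flow cytometry and microscopy.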"}, "[4]": {"assay": "Selectivity index, ratio of IC50 for MDCK cells to IC50 for Plasmodium falciparum 3D7", "method_in_brief": "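Ratio computed as […]. The 3D7 IC50 came from trophozoite-stage parasites (~24-26 hpi) incubated 48 h with 1.6-100 μM compound, with DMSO and chloroquine controls. The MDCK IC50 came from the MTT assay tested up to 200 μM.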"}, "Plasmodium falciparum [5]": {"system": "Plasmodium falciparum", "assay": "Antiplasmodial activity against Plasmodium falciparum 3D7 infected in human RBCs assessed as inhibition of trophozoite to schizont stage transition at 2 and 4 times IC50 measured after 12 hrs by flow cytometric analysis", "type": "functional, organism-based", "method_in_brief": "as §1"}, "Plasmodium falciparum [6]": {"system": "Plasmodium falciparum", "assay": "Antiplasmodial activity against Plasmodium falciparum 3D7 infected in human RBCs assessed as inhibition of schizont to ring stage transition at 2 and 4 times IC50 measured after 12 hrs by flow cytometric analysis", "type": "functional, organism-based", "method_in_brief": "as §1"}, "Plasmodium falciparum [7]": {"system": "Plasmodium falciparum", "assay": "Antiplasmodial activity against Plasmodium falciparum 3D7 trophozoite stage infected in human RBCs assessed as reduction in parasitemia at 1 to 100 uM after 48 hrs by Hoechst-3342 staining based flow cytometric analysis", "type": "functional, organism-based", "method_in_brief": "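3D7 parasites at trophozoite stage (~30 hpi) were exposed to 1, 20 and 100 μM compound, with DMSO-treated negative control. Parasitemia was read by flow cytometry after 48 h.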"}, "Plasmodium falciparum [8]": {"system": "Plasmodium falciparum", "assay": "Antiplasmodial activity against Plasmodium falciparum 3D7 infected in human RBCs assessed as inhibition of ring to trophozoite stage transition at 0.25 to 4 times IC50 measured after 12 hrs by flow cytometric analysis", "type": "functional, organism-based", "method_in_brief": "as §1"}, "Plasmodium falciparum [9]": {"system": "Plasmodium falciparum", "assay": "Antiplasmodial activity against Plasmodium falciparum 3D7 infected in human RBCs assessed as inhibition of merozoite maturation at schizont stage at IC50 by Giemsa-staining based microscopic analysis", "type": "functional, organism-based"}, "Plasmodium falciparum [10]": {"system": "Plasmodium falciparum", "assay": "Antiplasmodial activity against Plasmodium falciparum 3D7 infected in human RBCs assessed as inhibition of trophozoite to schizont stage transition at 0.25 to 4 times IC50 measured after 12 hrs by flow cytometric analysis", "type": "functional, organism-based", "method_in_brief": "as §1"}, "Plasmodium falciparum [11]": {"system": "Plasmodium falciparum", "assay": "Antiplasmodial activity against Plasmodium falciparum 3D7 infected in human RBCs assessed as inhibition of schizont to ring stage transition at 1 to 4 times IC50 measured after 12 hrs by flow cytometric analysis", "type": "functional, organism-based", "method_in_brief": "as §1"}, "Plasmodium falciparum [12]": {"system": "Plasmodium falciparum", "assay": "Antiplasmodial activity against Plasmodium falciparum 3D7 infected in human RBCs assessed as inhibition of schizont to ring stage transition at 4 times IC50 measured after 12 hrs by flow cytometric analysis", "type": "functional, organism-based", "method_in_brief": "as §1"}}, "note": "Activity calls are given as the source filed them. The calls are words filed in the database; no cut-off is given here."}
{"smiles": "Cc1[nH]c2ccccc2c1/C=N/Nc1nncc2ccccc12", "values": [{"measurement": "IC50", "setting": "MDCK", "value": "> 200", "unit": "µM"}, {"measurement": "IC50", "setting": "Plasmodium falciparum [1]", "value": 12.2, "unit": "µM"}, {"measurement": "IC50", "setting": "Plasmodium falciparum [2]", "value": 5.98, "unit": "µM"}, {"measurement": "inhibition", "setting": "Plasmodium falciparum [3]", "value": "Active"}, {"measurement": "Ratio IC50", "setting": "[4]", "value": 16.42}, {"measurement": "inhibition", "setting": "Plasmodium falciparum [5]", "value": "Active"}, {"measurement": "inhibition", "setting": "Plasmodium falciparum [6]", "value": "Active"}]}
{"smiles": "C(=N\\Nc1nncc2ccccc12)/C1CC1", "values": [{"measurement": "inhibition", "setting": "Plasmodium falciparum [7]", "value": "Active"}]}
{"smiles": "Oc1ccc(Cl)cc1/C=N\\Nc1nncc2ccccc12", "values": [{"measurement": "IC50", "setting": "MDCK", "value": "> 100", "unit": "µM"}, {"measurement": "IC50", "setting": "Plasmodium falciparum [1]", "value": 1.65, "unit": "µM"}, {"measurement": "IC50", "setting": "Plasmodium falciparum [2]", "value": 1.69, "unit": "µM"}, {"measurement": "Ratio IC50", "setting": "[4]", "value": 60.75}, {"measurement": "inhibition", "setting": "Plasmodium falciparum [8]", "value": "inactive"}, {"measurement": "inhibition", "setting": "Plasmodium falciparum [9]", "value": "Active"}, {"measurement": "inhibition", "setting": "Plasmodium falciparum [10]", "value": "inactive"}, {"measurement": "inhibition", "setting": "Plasmodium falciparum [6]", "value": "Active"}]}
{"smiles": "C(=N\\Nc1nncc2ccccc12)/c1c(-c2ccccc2)[nH]c2ccccc12", "values": [{"measurement": "IC50", "setting": "MDCK", "value": "> 200", "unit": "µM"}, {"measurement": "IC50", "setting": "Plasmodium falciparum [1]", "value": 3.49, "unit": "µM"}, {"measurement": "IC50", "setting": "Plasmodium falciparum [2]", "value": 2.43, "unit": "µM"}, {"measurement": "Ratio IC50", "setting": "[4]", "value": 57.31}, {"measurement": "inhibition", "setting": "Plasmodium falciparum [5]", "value": "Active"}, {"measurement": "inhibition", "setting": "Plasmodium falciparum [8]", "value": "inactive"}, {"measurement": "inhibition", "setting": "Plasmodium falciparum [6]", "value": "Active"}]}
{"smiles": "C(=N\\Nc1nncc2ccccc12)/c1ccc2c(c1)CCO2", "values": [{"measurement": "inhibition", "setting": "Plasmodium falciparum [7]", "value": "Active"}]}
{"smiles": "O=c1cc(/C=N/Nc2nncc3ccccc23)oc2ccccc12", "values": [{"measurement": "inhibition", "setting": "Plasmodium falciparum [7]", "value": "Active"}]}
{"smiles": "CS(=O)(=O)c1ccc(/C=N/Nc2nncc3ccccc23)cc1", "values": [{"measurement": "inhibition", "setting": "Plasmodium falciparum [7]", "value": "Active"}]}
{"smiles": "Cc1cc(/C=N/Nc2nncc3ccccc23)c([N+](=O)[O-])cc1C", "values": [{"measurement": "inhibition", "setting": "Plasmodium falciparum [7]", "value": "Active"}]}
{"smiles": "Cn1ccnc1/C=N/Nc1nncc2ccccc12", "values": [{"measurement": "IC50", "setting": "MDCK", "value": "> 200", "unit": "µM"}, {"measurement": "IC50", "setting": "Plasmodium falciparum [1]", "value": 3.5, "unit": "µM"}, {"measurement": "IC50", "setting": "Plasmodium falciparum [2]", "value": 2.23, "unit": "µM"}, {"measurement": "Ratio IC50", "setting": "[4]", "value": 57.22}, {"measurement": "inhibition", "setting": "Plasmodium falciparum [11]", "value": "Active"}, {"measurement": "inhibition", "setting": "Plasmodium falciparum [8]", "value": "inactive"}, {"measurement": "inhibition", "setting": "Plasmodium falciparum [9]", "value": "Active"}, {"measurement": "inhibition", "setting": "Plasmodium falciparum [10]", "value": "inactive"}]}
{"smiles": "C(=N\\Nc1nncc2ccccc12)/c1c[nH]c2ccccc12", "values": [{"measurement": "IC50", "setting": "MDCK", "value": "> 200", "unit": "µM"}, {"measurement": "IC50", "setting": "Plasmodium falciparum [1]", "value": 13.7, "unit": "µM"}, {"measurement": "IC50", "setting": "Plasmodium falciparum [2]", "value": 6.66, "unit": "µM"}, {"measurement": "Ratio IC50", "setting": "[4]", "value": 14.56}, {"measurement": "inhibition", "setting": "Plasmodium falciparum [8]", "value": "inactive"}, {"measurement": "inhibition", "setting": "Plasmodium falciparum [12]", "value": "Active"}, {"measurement": "inhibition", "setting": "Plasmodium falciparum [10]", "value": "inactive"}]}
